From ChEMBL document CHEMBL3769366, “Novel tricyclic pyrazolo[1,5-d][1,4]benzoxazepin-5(6H)-one: Design, synthesis, model and use as hMAO-B inhibitors” (Bioorg Med Chem, 2016)

How the values were obtained:
[1] = target: T1, Amine oxidase [flavin-containing] A (Homo sapiens, UniProt P21397); test: (§1) Inhibition of recombinant human microsomal MAO-A expressed in baculovirus-infected insect cells using p-tyramine as substrate assessed as H2O2 production at 60 uM pretreated for 15 mins followed by addition of Amplex Red, horseradish peroxidase and substrate measured for 15 mins by fluorimetric method; conditions: 0.25 h
T1 sequence (P21397 whole entry): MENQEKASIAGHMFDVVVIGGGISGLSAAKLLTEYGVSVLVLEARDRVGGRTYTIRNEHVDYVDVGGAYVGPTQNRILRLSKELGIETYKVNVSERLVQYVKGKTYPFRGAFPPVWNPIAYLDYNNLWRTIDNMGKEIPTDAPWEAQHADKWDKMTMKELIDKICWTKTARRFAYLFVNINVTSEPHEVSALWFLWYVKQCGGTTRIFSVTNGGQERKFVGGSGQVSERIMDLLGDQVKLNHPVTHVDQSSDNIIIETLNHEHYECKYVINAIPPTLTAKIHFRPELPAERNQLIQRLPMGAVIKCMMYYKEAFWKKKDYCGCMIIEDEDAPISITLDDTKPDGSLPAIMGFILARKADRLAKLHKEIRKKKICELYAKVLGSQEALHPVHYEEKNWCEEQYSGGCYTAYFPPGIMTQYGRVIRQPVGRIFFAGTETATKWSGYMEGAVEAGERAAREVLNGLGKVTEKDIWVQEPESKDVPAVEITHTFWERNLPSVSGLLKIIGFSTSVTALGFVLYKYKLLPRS
Outline: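 Human MAO-A from microsomes of insect cells infected with recombinant baculovirus, 1.1 µg protein, adjusted to a rate of 165 pmol p-tyramine/min. Inhibitors in 0.05 M sodium phosphate pH 7.4, preincubated 15 min at 37 °C. Reaction started with 200 µM Amplex Red, 1 U/mL HRP and 1 mM p-tyramine. H2O2-derived resorufin fluorescence (ex 545/em 590 nm) read over 15 min at 37 °C, linear phase.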

[2] = target: T2, Amine oxidase [flavin-containing] B (Homo sapiens, UniProt P27338); test: Inhibition of recombinant human microsomal MAO-B expressed in baculovirus-infected insect cells using p-tyramine as substrate assessed as H2O2 production pretreated for 15 mins followed by addition of Amplex Red, horseradish peroxidase and substrate measured for 15 mins by fluorimetric method; type: cell-based
T2 sequence (P27338 whole entry): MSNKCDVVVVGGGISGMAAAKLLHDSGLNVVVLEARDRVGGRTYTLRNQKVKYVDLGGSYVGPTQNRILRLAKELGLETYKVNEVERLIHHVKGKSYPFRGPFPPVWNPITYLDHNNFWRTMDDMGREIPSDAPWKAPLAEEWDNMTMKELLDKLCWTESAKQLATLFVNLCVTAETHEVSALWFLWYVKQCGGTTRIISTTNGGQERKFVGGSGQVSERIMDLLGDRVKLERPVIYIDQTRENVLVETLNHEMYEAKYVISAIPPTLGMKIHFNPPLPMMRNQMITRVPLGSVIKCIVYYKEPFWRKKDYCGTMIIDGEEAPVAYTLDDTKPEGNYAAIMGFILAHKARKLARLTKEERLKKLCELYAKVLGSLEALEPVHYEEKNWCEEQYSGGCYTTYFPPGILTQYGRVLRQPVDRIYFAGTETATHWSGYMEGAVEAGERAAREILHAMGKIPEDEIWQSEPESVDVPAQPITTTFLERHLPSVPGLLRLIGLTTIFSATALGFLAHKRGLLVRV

Homo sapiens = species on record: Homo sapiens; test: Selectivity index, ratio of IC50 for recombinant human microsomal MAO-A to recombinant human microsomal MAO-B
[3] = target: T1, Amine oxidase [flavin-containing] A; test: Inhibition of recombinant human microsomal MAO-A expressed in baculovirus-infected insect cells using p-tyramine as substrate assessed as H2O2 production pretreated for 15 mins followed by addition of Amplex Red, horseradish peroxidase and substrate measured for 15 mins by fluorimetric method
[4] = target: T2, Amine oxidase [flavin-containing] B; test: as §1, with “MAO-B” for “MAO-A”; conditions: 0.25 h

| SMILES | inhibition (INH) [1] | IC50 [2] | Ratio IC50 (Homo sapiens) | IC50 [3] | INH [4] |
| --- | --- | --- | --- | --- | --- |
| O=C1COc2ccc(Cl)cc2C2CC(c3ccccc3F)=NN12 (stereo not given) | Not Active | 0.584 µM | 103 |  |  |
| O=C1COc2ccc(Cl)cc2C2CC(c3ccc(Cl)cc3)=NN12 (stereo not given) |  | 0.504 µM | 9.3 | 4.71 µM |  |
| O=C1COc2ccc(Cl)cc2C2CC(c3ccc(F)cc3)=NN12 (stereo not given) |  | 0.242 µM | 19.2 | 4.65 µM |  |
| COc1ccc(C2=NN3C(=O)COc4ccccc4C3C2)cc1 (stereo not given) | Not Active |  |  |  | Not Active |
| Cc1ccccc1C1=NN2C(=O)COc3ccccc3C2C1 (stereo not given) | Not Active |  |  |  | Not Active |
| COc1ccc(C2=NN3C(=O)C(C)Oc4ccccc4C3C2)cc1 (stereo not given) | Not Active |  |  |  | Not Active |
| Cc1ccc(C2=NN3C(=O)C(C)Oc4ccccc4C3C2)cc1 (stereo not given) | Not Active | 45.2 µM | 1.3 |  |  |
| CC1Oc2ccccc2C2CC(c3ccc(Cl)cc3)=NN2C1=O (stereo not given) | Not Active | 0.452 µM | 133 |  |  |
| COc1ccc(C2=NN3C(=O)COc4ccc(Cl)cc4C3C2)cc1 (stereo not given) | Not Active | 2.72 µM | 22 |  |  |
| O=C1COc2ccccc2C2CC(c3ccccc3Cl)=NN12 (stereo not given) |  | 1.32 µM | 42.1 | 55.7 µM |  |
| O=C1COc2ccccc2C2CC(c3ccc(F)cc3)=NN12 (stereo not given) | Not Active | 1.78 µM | 33.7 |  |  |
| Cc1ccc(C2=NN3C(=O)COc4ccc(Cl)cc4C3C2)cc1 (stereo not given) |  | 1.63 µM | 2.4 | 3.9 µM |  |
| CC(C)c1ccc(C2=NN3C(=O)COc4ccccc4C3C2)cc1 (stereo not given) | Not Active | 3.52 µM | 17 |  |  |
| CC1Oc2ccccc2C2CC(c3ccccc3Cl)=NN2C1=O (stereo not given) |  | 0.348 µM | 11.7 | 4.05 µM |  |
| Cc1ccc(C2=NN3C(=O)COc4ccccc4C3C2)cc1 (stereo not given) | Not Active |  |  |  | Not Active |
| CC1Oc2ccccc2C2CC(c3ccc(F)cc3)=NN2C1=O (stereo not given) | Not Active | 0.221 µM | 271 |  |  |
| CC1Oc2ccccc2C2CC(c3ccccc3)=NN2C1=O (stereo not given) | Not Active | 34.7 µM | 1.7 |  |  |
| C#CCN(C)[C@H](C)Cc1ccccc1 [SELEGILINE] | Not Active |  |  |  |  |
| O=C1COc2ccccc2C2CC(c3ccc(Cl)cc3)=NN12 (stereo not given) |  |  | 0.9 | 53.3 µM | Not Active |
| COc1ccc(C2=NN3C(=O)COc4c(Br)cc(Br)cc4C3C2)cc1 (stereo not given) |  | 0.467 µM | 10.2 | 4.76 µM |  |
| O=C1COc2ccccc2C2CC(c3ccccc3)=NN12 (stereo not given) |  | 2.88 µM | 0.8 | 2.19 µM |  |
| O=C1COc2ccc(Cl)cc2C2CC(c3ccccc3)=NN12 (stereo not given) | Not Active | 2.57 µM | 23.4 |  |  |
